# Test results from ChEMBL document CHEMBL4513216, “Probing the Open Global Health Chemical Diversity Library for Multistage-Active Starting Points for Next-Generation Antimalarials” (ACS Infect Dis, 2020).
# Assay: Toxicity liver stage against HepG2, at 10uM
# Assay type: cell-based
# Design: test concentration 10 uM, cell line HepG2-A16-CD81EGFP
# Details: human, HepG2-A16-CD81EGFP cells; read-out: INHIBITION
# How it was run: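 Uninfected HepG2-A16-CD81EGFP cells, 3 × 10^3 per well, 1536-well, plated on prespotted compound at 10 μM final, parasite-free screening media added to match infected plates; puromycin 10 μM positive, DMSO 0.5% negative; run in parallel with 48 h PbLuc assay at 37 °C, 5% CO2; viability by CellTiter-Glo luminescence, normalized to controls.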
row,Compound,cytotoxicity at 10 µM
1,Cc1cc(NC(=O)[C@H]2CCCCN2C(=O)OC(C)(C)C)no1,-1.48%
2,CC(c1ccco1)N(C(=O)COc1ccc(C#N)cc1)C1CC1 (stereo not given),-6.6%
3,O=S1(=O)NC2(CCCN(Cc3ccc(Cl)cc3)C2)COc2ccccc21 (stereo not given),15.2%
4,Cc1ncsc1-c1nnc(C2CCN(Cc3ccccc3)CC2)o1,-6.39%
5,CCN(CC)CCCNCc1cc2cc(C)ccc2[nH]c1=O,-1.55%
6,O=C(Cc1csc(N2CCNC2=O)n1)NC(c1ccccc1)C1CC1 (stereo not given),-136%
7,CCc1ccc(CN2CCN(C)C3(CCC(=O)N(CC4CC4)CC3)C2)o1 (stereo not given),-2.77%
8,O=C(Cc1cc(F)cc(Cl)c1)N[C@@H]1CCNC[C@H]1O,-3.66%
9,CS(=O)(=O)CCn1ccc(NC(=O)Cc2ccccc2F)n1,3.73%
10,CCc1nc(CN2CCCN(C(=O)c3cnc[nH]3)CC2)cs1,-9.39%
11,CC(C)c1ncc(CN2C[C@@H](CN3CCCCC3)[C@@H](CO)C2)cn1,-10.2%
12,CN(C(=O)c1ccncc1)c1ccccc1S(C)(=O)=O,7.39%
13,O=C(c1cccnc1)N1CCC(Oc2cccc(C(F)(F)F)c2)CC1,7.19%
14,CN1CC(C(=O)N2CCN(c3cccc(Cl)c3)C(=O)C2)NC1=O (stereo not given),-3.94%
15,Cc1nn(C)c(Cl)c1C1CCCN1Cc1ccccn1 (stereo not given),-0.459%
16,Cc1cnc(C(=O)N2CCCC(n3nc(C)nc3C)C2)cn1 (stereo not given),-12%
17,NC(=O)CN1CCN(c2ccnc3c(F)ccc(F)c23)CC1,0.315%
18,CN(C)C(=O)c1cccc(CN2CCOC(Cn3cncn3)C2)c1 (stereo not given),-3.75%
19,CCc1nc(C2CCCN2Cc2nnc(C3CCC3)o2)no1 (stereo not given),1.48%
20,Cc1ccc(CN2CCC3(CC2)C(=O)N(CCO)CCN3C)o1,-1.63%
21,CC(C)CCN1C[C@@H]2C[C@H](C(=O)Nc3ccccc3)[C@H](C1)O2,-7.99%
22,C[C@H]1CN(c2ccccn2)C[C@@]12CCN(Cc1cccnc1)C2=O,-1.16%

row,Compound,cytotoxicity at 10 µM
1,FC(F)(F)CCN(Cc1ccon1)C1CCC1,1.19%
2,CCN(CC)Cc1ccc(CNC(=O)C(C)(C)n2cc(Br)cn2)cc1,33.6%
3,Cc1c(CN2CCCC2c2cncc(CN3CCCC3)n2)cnn1C (stereo not given),-1.15%
4,CC(C)C(CCO)NC(=O)Nc1ccc(-c2csnn2)cc1 (stereo not given),-10%
5,O=C(NCC(Cc1cccc(F)c1)n1cccc1)C1CC1 (stereo not given),1.22%
6,CN(CCc1ccccn1)C(=O)Nc1cccnc1-n1cccn1,3.25%
7,O=C(c1ccc(C2CCCN2C(=O)c2ccoc2)s1)N1CCOCC1 (stereo not given),-156%
8,CCC(=O)Nc1cccc(OCC(=O)N(C)Cc2cc(COC)[nH]n2)c1,1.79%
9,Cc1cc(CN2CCC(CNC(=O)c3noc4c3CCCC4)C2)[nH]n1 (stereo not given),-142%
10,c1cc([C@H]2C[C@@H]3CCN(Cc4nccs4)C[C@H]3O2)ncn1,-150%
11,O=c1[nH]c2nc(NC3CC3)ncc2c(=O)n1-c1ccc(F)cc1,-4.06%
12,Cc1nc2cc(O)nn2c(C)c1CCC(=O)NCCCC(C)C,-1.52%
13,Cn1cc(CN2CCCCC2c2ccc(-c3cccc(Cl)c3)nc2)cn1 (stereo not given),-8.51%
14,CN(C)S(=O)(=O)N1C[C@H]2CCC[C@@]2(COc2cccnc2)C1,11.8%
15,Cc1noc(C)c1C(=O)NCCN1CCOCC1,-10.9%
16,CC(C)NC(=O)CC1COC2(CCN(Cc3cccnc3)CC2)C1 (stereo not given),0.405%
17,CCCOc1ccc(Cl)cc1NC(=O)NCCC(=O)N(C)C,-0.734%
18,COc1ccccc1-c1c[nH]c(C2CCCN2)n1 (stereo not given),0.276%
19,Cc1cccc2c1cnn2CCC(=O)NCC(=O)N(C)C,7.03%
20,O=C(c1ccco1)N1CCc2c(nc(-c3ccncc3)[nH]c2=O)C1,10.4%
21,Cc1cc(C)n(Cc2cc(C(=O)N3CCCC3c3ccccn3)n[nH]2)n1 (stereo not given),0.739%
22,CCOc1ncnc2c1CCN(Cc1csc(C)n1)CC2,-68.1%

row,Compound,cytotoxicity at 10 µM
1,Cc1ccc(C(=O)N2CCn3c(COCC4CC4)cnc3C2C)s1 (stereo not given),5.14%
2,CN(C)S(=O)(=O)N1C[C@@H](OCc2ccccn2)[C@H]2OCCC[C@H]21,10.7%
3,Cc1cnc(C(=O)N2CCC3(CC2)C(=O)NCCN3CC(C)C)cn1,8.52%
4,Cn1cc(C2CCCN2CCc2nc3ccccc3c(=O)[nH]2)cn1 (stereo not given),-12.9%
5,N#Cc1cccc(CN2Cc3nccn3CC(COCC3CC3)C2)c1 (stereo not given),-127%
6,N#Cc1cccc(CN2CC[C@@H]3CN(c4ncccn4)CCO[C@@H]3C2)c1,-6.51%
7,Cc1cc(CNCc2c(C)n(CC(C)C)c3ccccc23)[nH]n1,-1.63%
8,COCc1csc(NC(=O)N2CCC(Cc3cnn(C)c3)C2)n1 (stereo not given),3.13%
9,CN1CCN(C=C2N=C(c3cc(-c4ccc(F)cc4)n[nH]3)ON2)CC1,-2.08%
10,Cc1cc(C(F)(F)F)nn1CC(C)C(=O)Nc1ccccn1 (stereo not given),9.84%
11,CCC1CN(C)c2ccccc2CN1C(=O)Nc1ccccc1OC (stereo not given),-1.87%
12,CN(Cc1nc2c(cnn2C)c(=O)[nH]1)Cc1ccccc1Cl,-5.82%
13,COCCN(C)C[C@H]1C[C@@H](CO)CN(C(=O)c2ccn(C)c(=O)c2)C1,2.14%
14,CCS(=O)(=O)CCN(C)Cc1cc(C)ccc1OC,-51.5%
15,Cc1cccc(N2CCOC(C(=O)O)C2)c1 (stereo not given),-8.89%
16,COc1cccc(Cc2nnc(SC3CCOC3=O)o2)c1 (stereo not given),12.9%
17,Cc1noc(C)c1CN(C)C(=O)C1(N)CCCCC1,6.67%
18,CC(C)[C@H](NC(=O)c1cccc(CCC(C)(C)O)c1)C(N)=O,-0.471%
19,Cc1cc(N2CCC3(CCCN(C4CCOCC4)C3=O)C2)ccn1 (stereo not given),-134%
20,CNc1cc(C2CN(C(=O)c3cscn3)CCO2)nc(C)n1 (stereo not given),9.49%
21,CN1CCC(N(C)CCC(=O)N2CCC(Cc3ccc(F)cc3)CC2)C1 (stereo not given),-1.9%
22,CNC(=O)NC(=O)CCSc1ccccc1C,4.11%

row,Compound,cytotoxicity at 10 µM
1,CC(Nc1nc(-c2ccncc2)nc2c1CCNC2)c1ccccc1 (stereo not given),-9.94%
2,O=C(Nc1cccnc1)C1CN(C(=O)c2ccc3c(c2)OCO3)C1,-11.7%
3,CCCn1nnnc1CN(CC)CC1COc2ccccc2O1 (stereo not given),13.3%
4,CS(=O)(=O)c1cccc(C(=O)NCC2Cc3ccccc3O2)c1 (stereo not given),-1.26%
5,COc1cccc2c1OCC(CNC(=O)COCC(F)(F)C(F)F)C2 (stereo not given),-134%
6,O=C(NCc1sc2ccccc2c1Cl)c1cc2n(n1)CCNC2,7.94%
7,CC1(C)CC(N(Cc2ccccc2)Cc2ncc[nH]2)CC(C)(C)N1,0.385%
8,CCS(=O)(=O)c1ncc(CN(C)Cc2cccc(OC)c2)n1CCOC,-0.636%
9,O=C(c1ccc[nH]1)N1CCCn2c(CN3CCCCC3)nnc2C1,-106%
10,CN(C)c1nc(NCCCN2CCc3ccccc32)ncc1F,27.3%
11,Cc1ccc(NS(=O)(=O)c2cnn(Cc3ccccc3)c2)c(C(=O)O)c1,-2.41%
12,CC(NCCN1CCN(C(=O)C2CCCC2)CC1)c1cnn(C)c1 (stereo not given),-4.59%
13,Cn1ccc(NC(=O)Cc2ccccc2F)n1,19.1%
14,CSCc1ccc(CNCCCN2CCOCC2)o1,5.81%
15,CS(=O)(=O)N1C[C@H]2CC[C@@H](C1)N(C/C=C/c1ccc(F)cc1)C2,-15.5%
16,COc1ccccc1OCCN(C)Cc1c(C2CC2)[nH]c2ncccc12,5.62%
17,CCCc1noc(CCCC(=O)N2CCCC2c2cnn(C)c2)n1 (stereo not given),6.32%
18,Cc1cc(CN(C)C(=O)C2CCCN(C(N)=O)C2)no1 (stereo not given),11.6%
19,CNC(=O)c1ccc(CN(C(=O)c2scnc2C)C2CC2)cc1,-3.09%
20,CCS(=O)(=O)c1ncc(CN2CCN(C)CC2)n1CCc1ccccc1,2.44%
21,CCC(CO)N(Cc1ccsc1)CC1CC1 (stereo not given),11.5%
22,O=C(NCC1(c2cccs2)CCCCC1)N1CCOC(CO)C1 (stereo not given),0.75%

row,Compound,cytotoxicity at 10 µM
1,c1cnc2c(c1)cc([C@H]1CCCO1)n2CCN1CCCCC1,4.99%
2,CC(c1cccnc1)N(C)S(C)(=O)=O (stereo not given),-5.21%
3,O=C(CN1CCC2(CC1)NC(=O)c1cc(Br)ccc1N2)NC1CC1,4.79%
4,COc1ccc(CC(=O)N(C)C2CCN(C)C2=O)cc1F (stereo not given),0.0152%
5,O=c1[nH]c2cn(-c3cccc(F)c3)c(=O)n2n1Cc1ccccc1Cl,4.9%
6,Cn1c2c(c(=O)n1C)CN(C(=O)c1cnccn1)CCC2,-113%
7,CCCc1n[nH]cc1C(=O)N1CCC(c2nccn2CCOC)CC1,-15.3%
8,Cc1oncc1C(=O)N1CCOCC2(CCN(c3ccccn3)C2)C1 (stereo not given),-68.3%
9,Cn1cnnc1SCC(=O)N1C[C@@H]2CC[C@H]1CN(Cc1cccnc1)C2,-2.82%
10,O=C(c1ccc(Cl)cc1)N1CCn2c(nn(-c3ccc(Cl)cc3)c2=O)C1,10.9%
11,CCc1cc(C(=O)N2Cc3ccccc3OC3(CCOCC3)C2)on1,-9.54%
12,Cc1nnc2sc(-c3cc(C(C)C)n[nH]3)nn12,-7.88%
13,c1cnn(CCC2CCCCN2Cc2cnc(C3CCCCC3)nc2)c1 (stereo not given),0.106%
14,CN(C)Cc1ccc(C(=O)N2CCCC(COc3ccc(F)cc3)C2)o1 (stereo not given),-12.9%
15,CC(C)c1cc(=O)[nH]c(-c2ccccc2CN2CCCC2C)n1 (stereo not given),10.4%
16,O=C1C[C@@H]2CCN(Cc3ccccc3)C[C@@H]2CCN1C1CCCCC1,5.17%
17,Cc1noc(C)c1CN1CCn2cc(CN3CCOCC3)nc2C1,4.71%
18,COCCc1noc(CN2CCCC(Cn3nc(C)nc3C)C2)n1 (stereo not given),-6.41%
19,Cc1nc(CC(=O)N2c3ccccc3OCC2C)cs1 (stereo not given),-6.53%
20,CC(=O)Nc1nc(CN(C)C2CCCN(c3cccnn3)C2)cs1 (stereo not given),-11.1%
21,CN(C)CCNCC1(O)CCCN(Cc2cccc(F)c2F)C1=O (stereo not given),-8.71%
22,CC(C)CNC(=O)c1nc2c(s1)CCN(C(=O)c1cccnc1)CC2,7.1%
